Experimental data pooled from the literature.
Protocols differ between the studies behind these lines.

With OCc1nc2ccc(NCc3ccc(C(F)(F)F)cc3)cc2[nH]1 the Cmax was 1790 ng/mL (male BALB/c mouse, plasma; oral, 10 mg/kg).
With NCc1cc2c(cc1F)C(=O)N(C1CCC(=O)NC1=O)C2 (centres unmarked) the Cmax was 97.2 ng/mL (male CD-1 mouse, plasma; oral, 10 mg/kg).
COc1cccc2c(N3CCC(CCP(=O)(O)O)CC3)ncnc12 has a Cmax of 23000 ng/mL (female BALB/c mouse, serum; subcutaneous, 50 mg/kg, tumour-bearing).
With Cc1cc(-c2ccnc3[nH]cc(F)c23)cc(F)c1[C@@]1(O)[C@H](C)CN(C2CCS(=O)(=O)CC2)C[C@@H]1C the Cmax was 1620 ng/mL (male CD-1 mouse, plasma; intravenous, 1 mg/kg).
The Cmax of Cc1nc2ccc(OCc3ccc(C(F)(F)F)cc3)cc2[nH]1 is reported as 4540 ng/mL (male BALB/c mouse, plasma; intravenous, 1 mg/kg).
The Cmax of CN(C)C(=O)c1cc2cnc(Nc3ccc(-c4ccc5c(=O)cc(N6CCOCC6)oc5c4)cc3)nc2n1C1CCCC1 is reported as 1440 ng/mL (BALB/c mouse, plasma; oral, 20 mg/kg).
Cc1ncsc1-c1ccc([C@H](CC(=O)N2CC3(C2)CN(c2ccc(C#Cc4ccc(C(=O)N5CCC(n6cc(-c7ccc8c(c7)CCN8C(=O)Cc7cccc(OC(F)(F)F)c7)c7c(N)ncnc76)CC5)cc4)cn2)C3)NC(=O)[C@@H]2C[C@@H](O)CN2C(=O)[C@@H](NC(=O)C2(F)CC2)C(C)(C)C)cc1 gave a Cmax of 19000 ng/mL (male C57BL/6 mouse, plasma; intravenous, 1 mg/kg).
For O=C1CCC(N2Cc3cc(C4CCN(Cc5ccccc5)CC4)ccc3C2=O)C(=O)N1 (centres unmarked), the Cmax was 204 ng/mL (male CD-1 mouse, plasma; intravenous, 1 mg/kg).
Cc1ccc(OCC(=O)N[C@@H](Cc2c[nH]c3ccccc23)C(=O)OC(C)C)cc1 has a Cmax of 1840 ng/mL (male Sprague-Dawley mouse, plasma; intravenous, 10 mg/kg).
OCc1ccc(-c2nn(Cc3ccccc3)c3ccccc23)o1 gave a Cmax of 220 ng/mL (male CD-1 mouse, plasma; oral, 10 mg/kg).
Cc1ncsc1-c1ccc([C@H](C)NC(=O)[C@@H]2C[C@@H](O)CN2C(=O)[C@@H](NC(=O)CCCCCCCCCCC(=O)NCCCn2cc(-c3ccc4c(c3)CCN4C(=O)Cc3cccc(OC(F)(F)F)c3)c3c(N)ncnc32)C(C)(C)C)cc1 gave a Cmax of 2330 ng/mL (mouse, plasma; intravenous, 1 mg/kg).
For COC1=CC(c2ccc[nH]2)=N/C1=C\c1[nH]c(Cc2ccc(OC(F)(F)F)cc2)cc1Cc1ccc(OC(F)(F)F)cc1, the Cmax was 3950 ng/mL (male CD-1 mouse, plasma; oral, 40 mg/kg, single dose).
NCc1ccc(-c2nn(Cc3ccncc3)c3ccccc23)o1 gave a Cmax of 1150 ng/mL (male CD-1 mouse, plasma; intraperitoneal, 30 mg/kg).
COC1=CC(c2ccc[nH]2)=N/C1=C\c1cc(Cc2ccc(OC(F)(F)F)cc2)c(C)[nH]1.Cl has a Cmax of 161 ng/mL (male CD-1 mouse, plasma; oral, 40 mg/kg, single dose).
The Cmax of CC(C)(C)c1sc2ncnc(Oc3c(F)cccc3OC(F)(F)F)c2c1-c1ccc(Cl)cc1 is reported as 10300 ng/mL (mouse, plasma; oral, 30 mg/kg, single dose).
Cc1cc(-c2ccnc3[nH]cc(F)c23)cc(F)c1[C@@]1(O)[C@H](C)CN(C(=O)CN)C[C@@H]1C gave a Cmax of 1260 ng/mL (male CD-1 mouse, plasma; oral, 3 mg/kg).
For CC[C@H](C)[C@H](NC(=O)[C@H](CCC(=O)O)NC(=O)[C@H](CO)NC(=O)[C@@H](NC(=O)[C@@H](N)CO)C(C)C)C(=O)N[C@@H](CCC(N)=O)C(=O)N[C@@H](CC(C)C)C(=O)N[C@@H](CCSC)C(=O)N[C@@H](Cc1cnc[nH]1)C(=O)N[C@@H](CC(N)=O)C(=O)N[C@@H](CC(C)C)C(=O)NCC(=O)N[C@@H](CCCCN)C(=O)N[C@@H](Cc1cnc[nH]1)C(=O)N[C@@H](CC(C)C)C(=O)N[C@@H](CC(N)=O)C(=O)N[C@@H](CO)C(=O)N[C@@H](CCSC)C(=O)N[C@@H](CCC(=O)O)C(=O)N[C@@H](CCCNC(=N)N)C(=O)N[C@H](C(=O)N[C@@H](CCC(=O)O)C(=O)N[C@@H](Cc1c[nH]c2ccccc12)C(=O)N[C@@H](CC(C)C)C(=O)N[C@@H](CCCNC(=N)N)C(=O)N[C@@H](CCCCN)C(=O)N[C@@H](CCCCN)C(=O)N[C@@H](CC(C)C)C(=O)N[C@@H](CCC(N)=O)C(=O)N[C@@H](CC(=O)O)C(=O)N[C@H](C(=O)N[C@@H](Cc1cnc[nH]1)C(=O)N[C@@H](CC(N)=O)C(=O)N[C@@H](Cc1ccccc1)C(N)=O)C(C)C)C(C)C, the Cmax was 8 nM (female CD-1 mouse, serum; intravenous, 10 nmol/kg).
The Cmax of CCOC(=O)c1c(NC(=O)CNC(C)C)sc2c1CCCCC2 is reported as 193 ng/mL (male mouse, plasma; intraperitoneal, 5 mg/kg, single dose).
NCc1ccc(-c2nn(Cc3ccccc3)c3ccccc23)o1 gave a Cmax of 395 ng/mL (male CD-1 mouse, plasma; oral, 10 mg/kg).
The Cmax of Cc1ncsc1-c1ccc([C@H](C)NC(=O)[C@@H]2C[C@@H](O)CN2C(=O)[C@@H](NC(=O)CCc2ccc(C#Cc3ccc(C(=O)NCCCn4cc(-c5ccc6c(c5)CCN6C(=O)Cc5cccc(OC(F)(F)F)c5)c5c(N)ncnc54)cc3)cn2)C(C)(C)C)cc1 is reported as 11900 ng/mL (male C57BL/6 mouse, plasma; intravenous, 1 mg/kg).
